# Laboratory results as given in ChEMBL document CHEMBL1154792, “chi-Conopeptide pharmacophore development: toward a novel class of norepinephrine transporter inhibitor (Xen2174) for pain” (J Med Chem, 2009).
# The source made the active and inactive calls.
# What was measured:
# [1] = Displacement of [3H]nisoxetine from rat NET expressed in COS7 cells; type: cell-based; settings: cos-7
# [2] = biological target: T1, Sodium-dependent noradrenaline transporter (Homo sapiens, UniProt P23975); test: Displacement of [3H]nisoxetine from human NET expressed in COS7 cells; type: cell-based, COS-7
# T1 sequence (P23975 whole entry): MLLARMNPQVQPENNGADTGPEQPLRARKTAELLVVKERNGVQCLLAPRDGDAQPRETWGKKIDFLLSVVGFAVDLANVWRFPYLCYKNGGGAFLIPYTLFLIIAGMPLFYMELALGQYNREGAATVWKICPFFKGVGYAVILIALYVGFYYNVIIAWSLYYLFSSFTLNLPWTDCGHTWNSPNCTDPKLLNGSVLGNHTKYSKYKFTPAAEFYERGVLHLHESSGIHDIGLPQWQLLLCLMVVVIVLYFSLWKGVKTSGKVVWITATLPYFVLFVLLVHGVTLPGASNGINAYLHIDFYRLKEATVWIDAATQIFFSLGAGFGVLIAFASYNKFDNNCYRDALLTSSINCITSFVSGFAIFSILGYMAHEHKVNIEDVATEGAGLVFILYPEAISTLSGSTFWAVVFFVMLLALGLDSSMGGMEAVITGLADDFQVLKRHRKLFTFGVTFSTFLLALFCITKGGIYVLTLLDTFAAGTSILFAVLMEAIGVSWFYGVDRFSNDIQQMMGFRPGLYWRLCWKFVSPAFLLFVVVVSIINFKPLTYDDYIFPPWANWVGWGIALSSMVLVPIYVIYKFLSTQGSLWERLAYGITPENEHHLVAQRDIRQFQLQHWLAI
# Method in brief: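 Membranes from COS-7 cells transfected with human NET were incubated with [3H]nisoxetine (4.3 nM) with or without peptide (1 nM to 100 μM, triplicate) for 1 h at RT. Filter-retained radioactivity was counted by liquid scintillation, and values are given as pIC50. Data are means of 2–5 experiments in triplicate; peptide concentration was set by calibrated HPLC at 214 nm.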
# [3] = biological target: T1, Sodium-dependent noradrenaline transporter; test: Inhibition of human NET expressed in COS7 cells assessed as inhibition of [3H]norepinephrine uptake at 1 uM; type: cell-based; settings: COS-7
# [4] = organism: Rattus norvegicus; test: Toxicity in CCI rat pain model assessed as side effects; type: organism-based; settings: in vivo
# Method in brief: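 Rats with unilateral sciatic chronic constriction injury received a single intrathecal bolus via an implanted cannula 14 days after surgery, with morphine and vehicle as comparators. Compound-related behavioural observations were recorded alongside von Frey paw-withdrawal testing. Three animals per analogue.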
# [5] = tested on: Rattus norvegicus; test: Antiallodynic activity in CCI rat pain model assessed as efficayin ipsilateral hind paw withdrawal threshold at 1 nM, iv after 3 hrs; type: functional, organism-based
# Method in brief: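 Unilateral chronic constriction injury of the sciatic nerve in rats. At 14 days post-surgery, a single bolus was given via a chronically implanted intrathecal cannula; morphine and vehicle were comparators. Mechanical allodynia was measured with calibrated von Frey filaments as paw withdrawal threshold in the ipsilateral hindpaw, relative to the pre-dose value. Three animals per analogue; dose chosen from NET potency.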
# [6] = tested on: COS-7; test: Inhibition of rat NET expressed in COS7 cells assessed as inhibition of [3H]norepinephrine uptake; type: cell-based
# [7] = biological target: T1, Sodium-dependent noradrenaline transporter; settings: COS-7
compound,measurement,setting,value
CC(C)C[C@@H]1NC(=O)[C@H](CCCCN)NC(=O)[C@H](Cc2ccc(O)cc2)NC(=O)CNC(=O)[C@@H]2CSSC[C@H](NC1=O)C(=O)N[C@@H](Cc1cnc[nH]1)C(=O)N1CC[C@H](O)[C@H]1C(=O)N[C@H](C(=O)O)CSSC[C@H](NC(=O)[C@@H](NC(=O)CNC(=O)[C@@H]1CCC(=O)N1)C(C)C)C(=O)N2,pIC50,[1],6.67
same,IC50,[2],182 nM
same,Activity,[3],Active
same,Activity,[4],Toxic
same,Activity,[5],Active
same,logEC50,[6],-6.67
same,logEC50,[7],-6.74
